Measured values from ChEMBL document CHEMBL1926518, “Synthesis of macrolones with central piperazine ring in the linker and its influence on antibacterial activity” (2011).
In brackets after ≈: the same amount, converted by molar mass.

What was measured:
Type in all cases: functional
[1] = test system: Staphylococcus aureus; test: Antibacterial activity against constitutive macrolide, licosamide and streptogramin-resistant Staphylococcus aureus PK2 by broth microdilution technique
Summary of the method: (§1)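 MICs were determined by CLSI broth microdilution, with double dilutions of compound. Staphylococci were grown on Mueller–Hinton agar before testing. Results are given in µg/mL.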

[2] = test system: Staphylococcus aureus; test: Antibacterial activity against inducible macrolide, licosamide and streptogramin-resistant Staphylococcus aureus 90256/97 by broth microdilution technique; summary of the method: as §1
[3] = test system: Streptococcus pneumoniae; test: Antibacterial activity against erythromycin-sensitive Streptococcus pneumoniae SP030 by broth microdilution technique
Summary of the method: (§2)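 Streptococcal MICs by CLSI broth microdilution with doubling dilutions, but with 5% horse serum in the medium in place of lysed blood. Before testing, strains were grown on Columbia agar with 5% sheep blood. Values reported in µg/mL.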

[4] = test system: Streptococcus pyogenes; test: Antibacterial activity against erythromycin-sensitive Streptococcus pyogenes 3565 by broth microdilution technique; summary of the method: as §2
[5] = test system: Staphylococcus aureus; test: Antibacterial activity against erythromycin-sensitive Staphylococcus aureus ATCC 13709 by broth microdilution technique
Summary of the method: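 MIC by broth microdilution per CLSI guidelines with doubling dilutions of compounds. Before testing, staphylococci were grown on Mueller–Hinton agar. Values reported in µg/mL.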

[6] = test system: Streptococcus pyogenes; test: Antibacterial activity against efflux-mediated macrolide-resistant Streptococcus pyogenes 3 Finland by broth microdilution technique
Summary of the method: (§3)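 MICs were determined by CLSI broth microdilution, with double dilutions of compound. In the streptococcal medium, 5% horse serum replaced lysed blood. Streptococci were grown on Columbia agar with 5% sheep blood before testing. Results are given in µg/mL.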

[7] = test system: Streptococcus pneumoniae; test: Antibacterial activity against constitutive macrolide, licosamide and streptogramin-resistant Streptococcus pneumoniae 58 Spain by broth microdilution technique; summary of the method: as §3
[8] = test system: Staphylococcus aureus; test: Antibacterial activity against efflux-mediated macrolide-resistant Staphylococcus aureus PK1 by broth microdilution technique; summary of the method: as §1
[9] = test system: Streptococcus pneumoniae; test: Antibacterial activity against efflux-mediated macrolide-resistant Streptococcus pneumoniae Ci137 by broth microdilution technique; summary of the method: as §3
[10] = test system: Streptococcus pyogenes; test: Antibacterial activity against constitutive macrolide, licosamide and streptogramin-resistant Streptococcus pyogenes 166 GR-Micro by broth microdilution technique; summary of the method: as §3
[11] = test system: Haemophilus influenzae; test: Antibacterial activity against Haemophilus influenzae ATCC 49247 by broth microdilution technique
Summary of the method: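 MIC by broth microdilution per CLSI guidelines with doubling dilutions of compounds. Before testing, organisms were grown on Mueller-Hinton chocolate agar. Values reported in µg/mL.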

[12] = test system: Streptococcus pyogenes; test: Antibacterial activity against inducible macrolide, licosamide and streptogramin-resistant Streptococcus pyogenes Finland 11 by broth microdilution technique; summary of the method: as §3
[13] = test system: Moraxella catarrhalis; test: Antibacterial activity against Moraxella catarrhalis ATCC 23246 by broth microdilution technique
Summary of the method: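 MIC by broth microdilution per CLSI guidelines with doubling dilutions of compounds. Before testing, organisms were grown on Columbia agar with 5% sheep blood. Values reported in µg/mL.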

[14] = test system: Streptococcus pneumoniae; test: Antibacterial activity against inducible macrolide-resistant, constitutive licosamide and streptogramin-resistant Streptococcus pneumoniae 134 GR-Micro by broth microdilution technique; summary of the method: as §3

| Compound | MIC [1] | MIC [2] | MIC [3] | MIC [4] | MIC [5] | MIC [6] | MIC [7] | MIC [8] | MIC [9] | MIC [10] | MIC [11] | MIC [12] | MIC [13] | MIC [14] |
| --- | --- | --- | --- | --- | --- | --- | --- | --- | --- | --- | --- | --- | --- | --- |
| CCOC(=O)c1cn(CC)c2ccc(CCCN3CCN(CCC(=O)O[C@H]4[C@H](C)O[C@@H](O[C@H]5[C@H](C)[C@@H](O[C@@H]6O[C@H](C)C[C@H](N(C)C)[C@H]6O)[C@](C)(OC)C[C@@H](C)C(=O)[C@H](C)[C@@H](O)[C@](C)(O)[C@@H](CC)OC(=O)[C@@H]5C)C[C@@]4(C)OC)CC3)cc2c1=O | > 64 µg/mL | > 64 µg/mL | ≤ 0.125 µg/mL | ≤ 0.125 µg/mL | 4 µg/mL (≈ 3.41 µM) | ≤ 0.125 µg/mL | 8 µg/mL (≈ 6.82 µM) | > 64 µg/mL | ≤ 0.125 µg/mL | 16 µg/mL (≈ 13.6 µM) | > 64 µg/mL | 0.25 µg/mL (≈ 0.213 µM) | 4 µg/mL (≈ 3.41 µM) | 16 µg/mL (≈ 13.6 µM) |
| CCOC(=O)c1cn(C2CC2)c2ccc(CCCN3CCN(CCC(=O)O[C@H]4[C@H](C)O[C@@H](O[C@H]5[C@H](C)[C@@H](O[C@@H]6O[C@H](C)C[C@H](N(C)C)[C@H]6O)[C@](C)(OC)C[C@@H](C)C(=O)[C@H](C)[C@@H](O)[C@](C)(O)[C@@H](CC)OC(=O)[C@@H]5C)C[C@@]4(C)OC)CC3)cc2c1=O | > 64 µg/mL | > 64 µg/mL | ≤ 0.125 µg/mL | ≤ 0.125 µg/mL | 4 µg/mL (≈ 3.37 µM) | ≤ 0.125 µg/mL | 4 µg/mL (≈ 3.37 µM) | > 64 µg/mL | ≤ 0.125 µg/mL | 16 µg/mL (≈ 13.5 µM) | > 64 µg/mL | 0.5 µg/mL (≈ 0.422 µM) | 4 µg/mL (≈ 3.37 µM) | 16 µg/mL (≈ 13.5 µM) |
| CCOC(=O)c1cn(CC)c2ccc(C#CCN3CCN(CCC(=O)O[C@H]4[C@H](C)O[C@@H](O[C@H]5[C@H](C)[C@@H](O[C@@H]6O[C@H](C)C[C@H](N(C)C)[C@H]6O)[C@](C)(O)C[C@@H](C)CN(C)[C@H](C)[C@@H](O)[C@](C)(O)[C@@H](CC)OC(=O)[C@@H]5C)C[C@@]4(C)OC)CC3)cc2c1=O | > 64 µg/mL | > 64 µg/mL | ≤ 0.125 µg/mL | ≤ 0.125 µg/mL | 1 µg/mL (≈ 0.854 µM) | ≤ 0.125 µg/mL | ≤ 0.125 µg/mL | 16 µg/mL (≈ 13.7 µM) | ≤ 0.125 µg/mL | 32 µg/mL (≈ 27.3 µM) | 4 µg/mL (≈ 3.42 µM) | ≤ 0.125 µg/mL | 1 µg/mL (≈ 0.854 µM) | ≤ 0.125 µg/mL |
| CCOC(=O)c1cn(CC)c2ccc(CCCN3CCN(CCC(=O)O[C@H]4[C@H](C)O[C@@H](O[C@H]5[C@H](C)[C@@H](O[C@@H]6O[C@H](C)C[C@H](N(C)C)[C@H]6O)[C@](C)(O)C[C@@H](C)CN(C)[C@H](C)[C@@H](O)[C@](C)(O)[C@@H](CC)OC(=O)[C@@H]5C)C[C@@]4(C)OC)CC3)cc2c1=O | > 64 µg/mL | > 64 µg/mL | ≤ 0.125 µg/mL | ≤ 0.125 µg/mL | 1 µg/mL (≈ 0.851 µM) | 0.5 µg/mL (≈ 0.426 µM) | ≤ 0.125 µg/mL | 64 µg/mL (≈ 54.5 µM) | ≤ 0.125 µg/mL | 32 µg/mL (≈ 27.2 µM) | 2 µg/mL (≈ 1.7 µM) | ≤ 0.125 µg/mL | 0.25 µg/mL (≈ 0.213 µM) | ≤ 0.125 µg/mL |
| CCOC(=O)c1cn(CC)c2ccc(C#CCN3CCN(CCC(=O)O[C@H]4[C@H](C)O[C@@H](O[C@H]5[C@H](C)[C@@H](O[C@@H]6O[C@H](C)C[C@H](N(C)C)[C@H]6O)[C@](C)(O)C[C@@H](C)CN(C)[C@H](C)[C@@H](OC)[C@](C)(O)[C@@H](CC)OC(=O)[C@@H]5C)C[C@@]4(C)OC)CC3)cc2c1=O | > 64 µg/mL | > 64 µg/mL | ≤ 0.125 µg/mL | ≤ 0.125 µg/mL | 4 µg/mL (≈ 3.38 µM) | 1 µg/mL (≈ 0.844 µM) | 1 µg/mL (≈ 0.844 µM) | > 64 µg/mL | ≤ 0.125 µg/mL | 32 µg/mL (≈ 27 µM) | 32 µg/mL (≈ 27 µM) | 0.25 µg/mL (≈ 0.211 µM) | 8 µg/mL (≈ 6.75 µM) | 0.5 µg/mL (≈ 0.422 µM) |
| CCOC(=O)c1cn(C2CC2)c2ccc(C#CCN3CCN(CCC(=O)O[C@H]4[C@H](C)O[C@@H](O[C@H]5[C@H](C)[C@@H](O[C@@H]6O[C@H](C)C[C@H](N(C)C)[C@H]6O)[C@](C)(O)C[C@@H](C)CN(C)[C@H](C)[C@@H](OC)[C@](C)(O)[C@@H](CC)OC(=O)[C@@H]5C)C[C@@]4(C)OC)CC3)cc2c1=O | > 64 µg/mL | > 64 µg/mL | ≤ 0.125 µg/mL | ≤ 0.125 µg/mL | 4 µg/mL (≈ 3.34 µM) | 0.5 µg/mL (≈ 0.418 µM) | 0.5 µg/mL (≈ 0.418 µM) | 64 µg/mL (≈ 53.5 µM) | ≤ 0.125 µg/mL | 32 µg/mL (≈ 26.7 µM) | 16 µg/mL (≈ 13.4 µM) | ≤ 0.125 µg/mL | 4 µg/mL (≈ 3.34 µM) | 0.25 µg/mL (≈ 0.209 µM) |
| CC[C@H]1OC(=O)[C@H](C)[C@@H](O[C@H]2C[C@@](C)(OC)[C@@H](OC(=O)CCN3CCN(CC#Cc4ccc5c(c4)c(=O)c(C(=O)O)cn5CC)CC3)[C@H](C)O2)[C@H](C)[C@@H](O[C@@H]2O[C@H](C)C[C@H](N(C)C)[C@H]2O)[C@](C)(O)C[C@@H](C)CN(C)[C@H](C)[C@@H](OC)[C@]1(C)O | > 64 µg/mL | 8 µg/mL (≈ 6.92 µM) | ≤ 0.125 µg/mL | ≤ 0.125 µg/mL | 0.25 µg/mL (≈ 0.216 µM) | ≤ 0.125 µg/mL | 4 µg/mL (≈ 3.46 µM) | 0.5 µg/mL (≈ 0.432 µM) | ≤ 0.125 µg/mL | 16 µg/mL (≈ 13.8 µM) | 1 µg/mL (≈ 0.865 µM) | ≤ 0.125 µg/mL | 0.5 µg/mL (≈ 0.432 µM) | 8 µg/mL (≈ 6.92 µM) |
| CCOC(=O)c1cn(CC)c2ccc(CCCN3CCN(CCC(=O)O[C@H]4[C@H](C)O[C@@H](O[C@H]5[C@H](C)[C@@H](O[C@@H]6O[C@H](C)C[C@H](N(C)C)[C@H]6O)[C@](C)(O)C[C@@H](C)CN(C)[C@H](C)[C@@H](OC)[C@](C)(O)[C@@H](CC)OC(=O)[C@@H]5C)C[C@@]4(C)OC)CC3)cc2c1=O | > 64 µg/mL | > 64 µg/mL | ≤ 0.125 µg/mL | ≤ 0.125 µg/mL | 4 µg/mL (≈ 3.37 µM) | 2 µg/mL (≈ 1.68 µM) | 8 µg/mL (≈ 6.73 µM) | > 64 µg/mL | 2 µg/mL (≈ 1.68 µM) | > 64 µg/mL | 32 µg/mL (≈ 26.9 µM) | 2 µg/mL (≈ 1.68 µM) | 0.25 µg/mL (≈ 0.21 µM) | 32 µg/mL (≈ 26.9 µM) |
| CC[C@H]1OC(=O)[C@H](C)[C@@H](O[C@H]2C[C@@](C)(OC)[C@@H](OCCCN3CCN(C/C=C/c4ccc5c(c4)c(=O)c(C(=O)O)cn5CC)CC3)[C@H](C)O2)[C@H](C)[C@@H](O[C@@H]2O[C@H](C)C[C@H](N(C)C)[C@H]2O)[C@](C)(O)C[C@@H](C)CN(C)[C@H](C)[C@@H](O)[C@]1(C)O | > 64 µg/mL | > 64 µg/mL | ≤ 0.125 µg/mL | ≤ 0.125 µg/mL | 2 µg/mL (≈ 1.77 µM) | 4 µg/mL (≈ 3.54 µM) | 32 µg/mL (≈ 28.3 µM) | 8 µg/mL (≈ 7.08 µM) | 8 µg/mL (≈ 7.08 µM) | 64 µg/mL (≈ 56.6 µM) | 16 µg/mL (≈ 14.2 µM) | 1 µg/mL (≈ 0.885 µM) | 0.5 µg/mL (≈ 0.442 µM) | > 64 µg/mL |
| CC[C@H]1OC(=O)[C@H](C)[C@@H](O[C@H]2C[C@@](C)(OC)[C@@H](O)[C@H](C)O2)[C@H](C)[C@@H](O[C@@H]2O[C@H](C)C[C@H](N(C)C)[C@H]2O)[C@](C)(O)C[C@@H](C)CN(C)[C@H](C)[C@@H](O)[C@]1(C)O [AZITHROMYCIN] | > 64 µg/mL | > 64 µg/mL | ≤ 0.125 µg/mL | ≤ 0.125 µg/mL | 0.5 µg/mL (≈ 0.668 µM) | 8 µg/mL (≈ 10.7 µM) | > 64 µg/mL | > 64 µg/mL | 8 µg/mL (≈ 10.7 µM) | > 64 µg/mL | 1 µg/mL (≈ 1.34 µM) | 16 µg/mL (≈ 21.4 µM) | ≤ 0.125 µg/mL | > 64 µg/mL |
